This is an account of results in ChEMBL document CHEMBL3779820, “Discovery of a Novel Inhibitor of Histone Lysine-Specific Demethylase 1A (KDM1A/LSD1) as Orally Active Antitumor Agent” (J Med Chem, 2016).

Series [1] concerns the target Lysine-specific histone demethylase 1A (Homo sapiens) (UniProt O60341). Nature of the series: Inhibition of KDM1A in human NB4 cells assessed as increase in GFI1B mRNA expression at biochemical IC50 measured after 24 hrs by RT-PCR analysis relative to control. It is filed as cell-based. As to conditions: NB-4.
Series [2] in a line: Anticlonogenic activity against 129sv mouse APL blast cells assessed as inhibition of colony formation of cells at 0.25 uM measured after 7 days relative to control. As to conditions: 168 h. It is filed as functional.
The target of series [3] is Lysine-specific histone demethylase 1A (Homo sapiens) (UniProt O60341). The series can be described thus: Inhibition of KDM1A in human NB4 cells assessed as increase in CD11b mRNA expression at biochemical IC50 measured after 24 hrs by RT-PCR analysis relative to control. It is filed as cell-based. As to conditions: NB-4.
For a further series, the species on record is Homo sapiens. Nature of the series: Selectivity ratio of IC50 for human recombinant MAOA expressed in Pichia pastoris to IC50 for human recombinant KDM1A/CoREST expressed in Escherichia coli.
Series [4] has as its target T1, Amine oxidase [flavin-containing] B (Homo sapiens, UniProt P27338).
T1 sequence (P27338 whole entry): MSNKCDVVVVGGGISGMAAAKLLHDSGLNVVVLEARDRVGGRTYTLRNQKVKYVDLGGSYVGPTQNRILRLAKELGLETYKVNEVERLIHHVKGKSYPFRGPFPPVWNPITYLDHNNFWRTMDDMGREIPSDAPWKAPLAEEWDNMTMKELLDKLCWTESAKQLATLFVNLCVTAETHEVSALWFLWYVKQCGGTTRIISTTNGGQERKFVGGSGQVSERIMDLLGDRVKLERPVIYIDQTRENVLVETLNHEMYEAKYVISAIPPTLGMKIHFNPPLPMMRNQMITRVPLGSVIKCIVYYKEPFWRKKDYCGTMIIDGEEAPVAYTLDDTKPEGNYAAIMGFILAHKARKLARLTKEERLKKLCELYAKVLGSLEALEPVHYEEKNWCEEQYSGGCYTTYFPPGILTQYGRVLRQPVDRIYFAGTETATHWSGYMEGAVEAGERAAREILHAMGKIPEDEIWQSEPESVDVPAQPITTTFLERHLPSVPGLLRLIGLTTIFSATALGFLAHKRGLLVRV
The series can be described thus: Inhibition of human recombinant MAOB expressed in Pichia pastoris preincubated for 15 mins measured after 30 mins by bioluminescent-coupled assay. The gist of the method:
(§1)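 Human recombinant KDM1A/CoREST, KDM1B, MAO A and MAO B used as enzyme sources; compounds incubated with the enzyme and results expressed as IC50.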

Series [5] has as its target T2, Amine oxidase [flavin-containing] A (Homo sapiens, UniProt P21397).
T2 sequence (P21397 whole entry): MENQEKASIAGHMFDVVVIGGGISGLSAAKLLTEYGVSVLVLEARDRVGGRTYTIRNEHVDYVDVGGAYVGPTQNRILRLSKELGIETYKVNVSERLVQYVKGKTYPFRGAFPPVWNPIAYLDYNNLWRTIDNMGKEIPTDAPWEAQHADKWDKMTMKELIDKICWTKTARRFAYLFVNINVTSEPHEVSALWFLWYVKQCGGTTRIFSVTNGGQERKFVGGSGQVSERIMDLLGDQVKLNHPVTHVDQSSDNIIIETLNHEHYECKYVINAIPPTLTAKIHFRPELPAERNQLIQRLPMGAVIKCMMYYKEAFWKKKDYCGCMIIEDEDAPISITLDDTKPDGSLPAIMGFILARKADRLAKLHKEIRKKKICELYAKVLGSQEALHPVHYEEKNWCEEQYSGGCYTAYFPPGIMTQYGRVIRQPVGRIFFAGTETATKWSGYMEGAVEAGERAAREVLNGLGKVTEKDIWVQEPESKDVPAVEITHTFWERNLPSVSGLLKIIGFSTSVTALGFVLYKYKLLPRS
The series can be described thus: Inhibition of human recombinant MAOA expressed in Pichia pastoris preincubated for 15 mins measured after 30 mins by bioluminescent-coupled assay. The gist of the method: as §1

In series [6] the target is T3, Lysine-specific histone demethylase 2 (Homo sapiens, UniProt Q8NB78).
T3 sequence (Q8NB78 whole entry): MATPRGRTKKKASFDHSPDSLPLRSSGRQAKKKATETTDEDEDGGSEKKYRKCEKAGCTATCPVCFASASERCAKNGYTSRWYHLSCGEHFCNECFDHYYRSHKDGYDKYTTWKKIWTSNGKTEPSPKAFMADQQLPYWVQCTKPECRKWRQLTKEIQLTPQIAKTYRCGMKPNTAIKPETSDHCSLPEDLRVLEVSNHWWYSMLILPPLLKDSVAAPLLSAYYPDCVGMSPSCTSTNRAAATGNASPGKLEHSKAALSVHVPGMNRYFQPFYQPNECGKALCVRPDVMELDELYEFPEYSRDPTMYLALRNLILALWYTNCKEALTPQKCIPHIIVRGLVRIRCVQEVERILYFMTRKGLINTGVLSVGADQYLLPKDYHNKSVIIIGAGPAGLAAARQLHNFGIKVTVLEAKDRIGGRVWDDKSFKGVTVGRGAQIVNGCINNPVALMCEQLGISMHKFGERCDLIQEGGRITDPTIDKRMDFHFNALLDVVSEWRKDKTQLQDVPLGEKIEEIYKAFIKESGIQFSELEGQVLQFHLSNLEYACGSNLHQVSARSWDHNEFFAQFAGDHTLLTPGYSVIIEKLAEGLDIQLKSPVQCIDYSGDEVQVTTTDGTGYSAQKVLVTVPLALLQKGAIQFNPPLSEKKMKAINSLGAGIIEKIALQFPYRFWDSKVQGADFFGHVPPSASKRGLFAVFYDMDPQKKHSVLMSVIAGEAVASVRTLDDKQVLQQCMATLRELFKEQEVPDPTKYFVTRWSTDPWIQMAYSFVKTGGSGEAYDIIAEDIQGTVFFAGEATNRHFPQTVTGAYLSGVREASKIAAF
The series can be described thus: Inhibition of KDM1B (unknown origin).

In series [7] the test system is THP-1. The series can be described thus: Induction of differentiation of human THP1 cells assessed assessed as alteration in morphology of colonies after 13 days by May Grunwald-Giemsa staining based assay. The class given is functional, cell-based. A digest of the protocol:
(§2)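 THP-1 cells cultured 13 days in semisolid methylcellulose with compound at 0.5 µM; colony morphology imaged, and cells recovered at end of culture examined as May Grunwald-Giemsa-stained cytospin preparations.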

Series [8] in a line: Anticlonogenic activity against human THP1 cells assessed as inhibition of colony formation of cells at 0.5 uM measured after 13 days relative to control. The class given is functional. As to conditions: THP-1, […]. The gist of the method:
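THP-1 cells (RPMI, 10% FBS, 2 mM L-glutamine, 37°C, 5% CO2) plated at 250 cells/plate in enriched methylcellulose medium with compound at 0.5 µM for 13 days.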

Series [9] in a line: Antitumor activity against 129SvEv mouse APL blast cells implanted in nonirradiated 129SvEv mouse assessed as increase in survival of leukemic mouse at 0.0125 mg/kg, ip administered for 5 days per week for 2 weeks by Kaplan-Meier plot analysis relative to vehicle control. It is filed as functional. A digest of the protocol:
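One million leukemic blasts from 129SvEv mice given iv to non-irradiated syngeneic recipients; groups of at least 6 mice randomized. Dosing began once blasts appeared in peripheral blood (about day 10). Drug dissolved in 40% PEG 400 in 5% glucose and given ip. Survival compared with the vehicle group by Kaplan–Meier analysis.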

In series [10] the test system is THP-1. The series can be described thus: Induction of differentiation of human THP1 cells after 13 days by cytospin assay. The class given is functional, cell-based. A digest of the protocol:
as §2

The next series deals with LSD1/CoREST complex (Homo sapiens, UniProt O60341). Nature of the series: Inhibition of human recombinant KDM1A/CoREST expressed in Escherichia coli using mono-methylated H3-K4 peptide as substrate assessed as H2O2 release preincubated for 15 mins followed by substrate addition measured for 12 mins by fluorescence-based microplate reader analysis. A digest of the protocol:
as §1

A short description of series [11]: Tmax in CD1 mouse at 15 mg/kg, po administered as single dose. It is filed as ADME, organism-based. The settings on record: in vivo. The gist of the method:
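Single dose to CD1 mice: 5 mg/kg iv in 5% glucose with 10% tween 80, or 15 mg/kg orally in 5% glucose with 40% PEG. Plasma parameters derived from concentration–time profiles.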

Calls of active or inactive are those of the source. The calls are words filed in the database; no cut-off is given here.

`CN1CCN(c2ccc(C(=O)Nc3ccc([C@@H]4C[C@H]4N)cc3)cc2NC(=O)OCc2ccccc2)CC1` (relative stereo): the fold change (FC) in series [1] stood at 4.5; in [3] it was 3. For the same compound, the inhibition at 0.25 µM in series [2] is 57%. In addition, in the series listed under Homo sapiens, the Ratio IC50 is greater than 10. Further, the IC50 was greater than 100000 nM in [4], 1000 nM in [5] and 4300 nM in series [6].
Take `N[C@H]1CC[C@H](N[C@@H]2C[C@H]2c2ccccc2)CC1`: the outcome with THP-1 [7] and in the series with THP-1 [10] was Active. Moreover, the inhibition at 0.5 µM in series [8] was determined as 58%. For the same compound, the fold change (FC) in series [1] came to 7; in series [3], 5.1. Moreover, the inhibition at 0.25 µM in series [2] stood at 84%. For the same compound, the Activity in [9] is 14%. Also, the IC50 is 48400 nM in series [5] and 43400 nM in series [6].
`CN1CCN(c2ccc(C(=O)Nc3ccc([C@@H]4C[C@H]4N)cc3)cc2)CC1` [listing 1 of 2 here]: the fold change (FC) was 4.2 in [1] and 3.9 in [3].
As for `CN1CCN(c2ccc(C(=O)Nc3ccc([C@@H]4C[C@H]4N)cc3)cc2)CC1.Cl.Cl` (racemic), the IC50 on LSD1/CoREST complex came to 189 nM. Further, the Tmax in series [11] was determined as 12 h.
Consider `N[C@@H]1C[C@H]1c1ccc(NC(=O)c2ccccc2)cc1`, for which the inhibition at 0.5 µM in series [8] is 8%. Also, in [2], the inhibition at 0.25 µM was 73%. Besides, the IC50 in [6] was 58300 nM.
As to `N[C@@H]1C[C@H]1c1ccc(NC(=O)c2ccc(N3CCOCC3)c(NC(=O)OCc3ccccc3)c2)cc1` (relative stereo), the figures for the fold change (FC) in [1] and in [3] were 4.8 and 3.8, respectively. Moreover, in series [2], the inhibition at 0.25 µM is 59%. The IC50 on LSD1/CoREST complex was determined as 61.4 nM; in series [4] it was 62900 nM; in series [5], 193 nM; in series [6], 5700 nM.
For the compound `CN1CCN(c2ccc(C(=O)Nc3ccc([C@@H]4C[C@H]4N)cc3)cc2)CC1` [listing 2 of 2 here], the IC50 on LSD1/CoREST complex worked out at 84 nM.
Regarding `CN1CCN(c2ccc(C(=O)Nc3ccc([C@H]4C[C@@H]4N)cc3)cc2)CC1`, the values for the fold change (FC) in [1] and in series [3] were 3 and 3.1, respectively. Moreover, the IC50 at LSD1/CoREST complex was determined as 230 nM.
`N[C@@H]1C[C@H]1c1ccc(NC(=O)c2ccc(NC(=O)OCc3ccccc3)c(N3CCOCC3)c2)cc1` (relative stereo): the results for the fold change (FC) in [1] and in series [3] were 5.6 and 3.2, respectively. In [2], the inhibition at 0.25 µM turned out to be 57%. The IC50 in [4] was determined as 27800 nM; in series [5] it was 345 nM; in series [6], 14900 nM.
Consider `CN1CCN(c2ccc(C(=O)Nc3ccc([C@@H]4C[C@H]4N)cc3)cc2)CC1` (racemic), for which the figures for the fold change (FC) in series [1] and in series [3] were 4.9 and 3.2, respectively.
`N[C@@H]1C[C@H]1c1ccc(NC(=O)c2cccc(NC(=O)OCc3ccccc3)c2)cc1` (racemic): the IC50 on LSD1/CoREST complex is 42.6 nM; in [4], greater than 100000 nM; in series [5], 25 nM; in [6] it was 11600 nM.
For `N[C@@H]1C[C@H]1c1ccc(NC(=O)c2ccc(N3CCCCC3)c(NC(=O)OCc3ccccc3)c2)cc1` (relative stereo), the IC50 on LSD1/CoREST complex was found to be 308 nM.
On to `CN1CCC(c2ccc(C(=O)Nc3ccc([C@@H]4C[C@H]4N)cc3)cc2)CC1.Cl` (racemic), for which the fold change (FC) in series [1] was 4.1; in series [3] it was 3.4. Also, on LSD1/CoREST complex, the half-maximal inhibitory concentration (IC50) stood at 51.2 nM. In addition, the Tmax in [11] was 18 h.
Turning to `N[C@@H]1C[C@H]1c1ccc(NC(=O)c2ccc(N3CCOCC3)cc2)cc1` (racemic), the IC50 is 61.5 nM on LSD1/CoREST complex, 600 nM in series [4], 54.8 nM in [5] and 74700 nM in series [6].
Taken in the same sequence, the figures for `N[C@@H]1C[C@H]1c1ccc(NC(=O)c2ccc(-c3ccoc3)cc2)cc1` (racemic) were 22.5 nM, 87 nM, 40 nM and 51000 nM.
Consider `N[C@@H]1C[C@H]1c1ccc(NC(=O)c2ccc(N3CCOC3=O)cc2)cc1` (racemic), for which the figures for the IC50 (at LSD1/CoREST complex; in series [4]; in series [5]) were 33.5 nM, 1600 nM and 29.7 nM, respectively.
